Legend:
[1] = Oral bioavailability in mouse (dose 50 mg/kg); format: ADME, organism-based; details: in vivo
Caco-2 = assay: In vitro CACO-2 cell permeability potency was determined; format: functional, cell-based; details: Homo sapiens
[2] = Maximum clearance in mouse upon 5 mpk intravenous administration; format: ADME, organism-based; details: in vivo, 5 mg/kg
[3] = Extension in area under curve for the compound was determined in mouse upon 5 mpk intravenous administration; format: ADME; details: in vivo, 5 mg/kg
[4] = Half life in mouse upon 5 mpk intravenous administration; format: ADME, organism-based; details: in vivo, 5 mg/kg
[5] = Extension in area under curve for the compound was determined in mouse upon 50 mpk peroral administration; format: ADME; details: in vivo, po, 50 mg/kg
[6] = Maximum time required to reach maximum plasma concentration in mouse upon 50 mpk peroral administration (n=3); Range = 0.25-0.50 hr; format: ADME, organism-based; details: po, 50 mg/kg
Integrin alpha-5/beta-1 = Integrin alpha-5/beta-1 (Homo sapiens, UniProt P05556+P08648); assay: In vitro inhibition of human alpha5-beta1 integrin binding in ELISA; format: protein-complex assay
Summary of the method: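 Human α5β1 coated at 3 µg/mL; blocking and binding at 30 °C. Biotinylated human fibronectin (1 µg/mL) with compounds 0.0001-20 µM, 2 h; NeutrAvidin-HRP 1 h 30 °C, OPD read at 492 nm. % inhibition vs buffer controls averaged over three determinations; IC50 by four-parameter fit.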

Integrin alpha-V/beta-3 = Integrin alpha-V/beta-3 (Homo sapiens, UniProt P05106+P06756); assay: In vitro inhibition of human alphaV-beta3 integrin binding in ELISA; format: protein-complex assay
Sequence of Integrin alpha-V/beta-3 (P05106 27-788 limits assumed): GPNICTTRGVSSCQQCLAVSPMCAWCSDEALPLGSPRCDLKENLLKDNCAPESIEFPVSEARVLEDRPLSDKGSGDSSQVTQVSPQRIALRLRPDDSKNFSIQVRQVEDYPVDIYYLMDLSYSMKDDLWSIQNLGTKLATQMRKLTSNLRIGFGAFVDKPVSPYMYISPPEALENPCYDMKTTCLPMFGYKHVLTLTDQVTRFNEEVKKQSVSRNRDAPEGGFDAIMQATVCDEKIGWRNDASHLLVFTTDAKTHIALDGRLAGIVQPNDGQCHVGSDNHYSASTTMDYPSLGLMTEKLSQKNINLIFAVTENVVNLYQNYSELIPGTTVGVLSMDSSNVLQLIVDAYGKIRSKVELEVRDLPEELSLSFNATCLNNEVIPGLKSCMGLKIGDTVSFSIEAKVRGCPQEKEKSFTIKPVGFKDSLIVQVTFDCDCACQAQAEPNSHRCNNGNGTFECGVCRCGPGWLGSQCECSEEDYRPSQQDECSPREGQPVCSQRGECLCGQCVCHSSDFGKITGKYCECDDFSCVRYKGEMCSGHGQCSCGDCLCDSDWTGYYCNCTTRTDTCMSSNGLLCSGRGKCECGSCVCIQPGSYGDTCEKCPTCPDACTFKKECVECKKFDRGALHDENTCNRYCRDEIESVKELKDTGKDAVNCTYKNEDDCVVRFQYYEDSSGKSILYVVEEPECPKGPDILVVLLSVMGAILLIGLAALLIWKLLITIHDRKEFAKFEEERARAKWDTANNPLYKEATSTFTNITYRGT
Sequence of Integrin alpha-V/beta-3 (P06756 31-889 limits assumed): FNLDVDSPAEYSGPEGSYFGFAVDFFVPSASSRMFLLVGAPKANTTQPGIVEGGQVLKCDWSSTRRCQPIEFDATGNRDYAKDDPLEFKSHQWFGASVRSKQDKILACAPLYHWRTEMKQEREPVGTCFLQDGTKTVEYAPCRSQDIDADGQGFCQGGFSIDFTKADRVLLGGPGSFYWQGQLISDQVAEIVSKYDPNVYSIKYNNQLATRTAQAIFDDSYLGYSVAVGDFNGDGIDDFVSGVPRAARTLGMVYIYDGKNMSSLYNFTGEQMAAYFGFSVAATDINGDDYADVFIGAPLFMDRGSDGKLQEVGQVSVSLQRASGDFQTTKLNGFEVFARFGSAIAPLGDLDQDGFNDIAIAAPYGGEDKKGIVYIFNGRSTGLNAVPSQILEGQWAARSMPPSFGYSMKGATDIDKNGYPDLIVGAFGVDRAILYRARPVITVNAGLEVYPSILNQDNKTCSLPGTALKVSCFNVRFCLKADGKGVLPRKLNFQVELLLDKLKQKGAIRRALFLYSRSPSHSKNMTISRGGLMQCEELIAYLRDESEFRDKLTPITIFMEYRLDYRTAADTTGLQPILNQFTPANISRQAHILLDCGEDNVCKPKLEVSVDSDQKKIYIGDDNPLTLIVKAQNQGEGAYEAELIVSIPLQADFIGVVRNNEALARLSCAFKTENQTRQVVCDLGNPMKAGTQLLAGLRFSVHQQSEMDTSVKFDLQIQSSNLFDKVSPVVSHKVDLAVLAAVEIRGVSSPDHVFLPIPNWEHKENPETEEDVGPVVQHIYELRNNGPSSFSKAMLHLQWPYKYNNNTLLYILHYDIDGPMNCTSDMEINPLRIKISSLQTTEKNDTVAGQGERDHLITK
Sequence of Integrin alpha-V/beta-3 (P06756 891-1048 limits assumed): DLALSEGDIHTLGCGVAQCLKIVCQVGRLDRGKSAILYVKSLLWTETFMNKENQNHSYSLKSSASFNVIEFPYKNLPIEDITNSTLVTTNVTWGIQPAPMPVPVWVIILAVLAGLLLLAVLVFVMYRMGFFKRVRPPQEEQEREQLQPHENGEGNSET
Summary of the method: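 Plate-coated human αvβ3 (0.4 µg/mL) in Tris buffer with Ca, Mg, Mn; compounds 0.0001-20.0 µM with biotinylated human vitronectin (1 µg/mL), 2 h, room temperature throughout. NeutrAvidin-HRP detection, OPD read at 492 nm; % inhibition vs buffer controls from triplicate determinations, IC50 by four-parameter fit.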

[7] = Mean residence time for the compound was determined in mouse upon 5 mpk intravenous administration; format: ADME, organism-based; details: in vivo, 5 mg/kg
Integrin alpha-V/beta-5 = Integrin alpha-V/beta-5 (Homo sapiens, UniProt P06756+P18084); assay: In vitro inhibition of human alphaV-beta5 integrin binding in ELISA; format: protein-complex assay
Sequence of Integrin alpha-V/beta-5 (P06756 31-889 limits assumed): as the sequence (P06756 31-889 limits assumed) above
Sequence of Integrin alpha-V/beta-5 (P06756 891-1048 limits assumed): as the sequence (P06756 891-1048 limits assumed) above
Sequence of Integrin alpha-V/beta-5 (P18084 24-799 limits assumed): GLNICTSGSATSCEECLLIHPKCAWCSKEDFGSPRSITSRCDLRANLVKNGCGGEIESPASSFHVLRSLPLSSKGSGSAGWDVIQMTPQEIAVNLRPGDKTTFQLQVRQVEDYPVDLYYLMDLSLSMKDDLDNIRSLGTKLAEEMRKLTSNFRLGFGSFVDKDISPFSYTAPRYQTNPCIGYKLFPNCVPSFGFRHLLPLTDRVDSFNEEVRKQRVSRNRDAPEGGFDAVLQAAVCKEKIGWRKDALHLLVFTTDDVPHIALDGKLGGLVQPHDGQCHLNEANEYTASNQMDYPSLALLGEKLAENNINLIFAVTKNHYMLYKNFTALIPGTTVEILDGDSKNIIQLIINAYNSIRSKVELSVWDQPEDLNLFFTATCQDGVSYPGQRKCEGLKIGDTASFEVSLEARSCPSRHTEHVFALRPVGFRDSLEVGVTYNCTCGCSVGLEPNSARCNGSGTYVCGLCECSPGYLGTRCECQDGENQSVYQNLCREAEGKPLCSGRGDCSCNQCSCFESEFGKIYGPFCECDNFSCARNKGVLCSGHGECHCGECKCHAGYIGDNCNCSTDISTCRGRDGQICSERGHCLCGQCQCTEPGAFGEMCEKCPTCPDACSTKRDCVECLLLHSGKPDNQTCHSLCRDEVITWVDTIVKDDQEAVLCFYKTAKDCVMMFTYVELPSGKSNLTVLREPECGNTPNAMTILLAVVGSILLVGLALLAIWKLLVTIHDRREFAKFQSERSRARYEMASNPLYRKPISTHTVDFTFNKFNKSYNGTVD
Summary of the method: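 Human αvβ5 coated at 1 µg/mL in Tris buffer with Ca, Mg, Mn; biotinylated human vitronectin (1 µg/mL) plus compounds (0.0001-20 µM) incubated 2 h, all at room temperature. NeutrAvidin-HRP, OPD development, absorbance 492 nm; IC50 from four-parameter fit of triplicate % inhibition relative to buffer controls.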

[8] = Area under curve for the compound was determined at infinity in mouse upon 50 mpk peroral administration; format: ADME; details: in vivo, po, 50 mg/kg
[9] = target: Integrin alpha-IIb/beta-3 (Homo sapiens, UniProt P05106+P08514); assay: In vitro inhibition of human alphaIIb betaIIIa integrin binding in ELISA; format: protein-complex assay
Sequence of Integrin alpha-IIb/beta-3 (P05106 27-788 limits assumed): as the sequence (P05106 27-788 limits assumed) above
Sequence of Integrin alpha-IIb/beta-3 (P08514 32-887 limits assumed): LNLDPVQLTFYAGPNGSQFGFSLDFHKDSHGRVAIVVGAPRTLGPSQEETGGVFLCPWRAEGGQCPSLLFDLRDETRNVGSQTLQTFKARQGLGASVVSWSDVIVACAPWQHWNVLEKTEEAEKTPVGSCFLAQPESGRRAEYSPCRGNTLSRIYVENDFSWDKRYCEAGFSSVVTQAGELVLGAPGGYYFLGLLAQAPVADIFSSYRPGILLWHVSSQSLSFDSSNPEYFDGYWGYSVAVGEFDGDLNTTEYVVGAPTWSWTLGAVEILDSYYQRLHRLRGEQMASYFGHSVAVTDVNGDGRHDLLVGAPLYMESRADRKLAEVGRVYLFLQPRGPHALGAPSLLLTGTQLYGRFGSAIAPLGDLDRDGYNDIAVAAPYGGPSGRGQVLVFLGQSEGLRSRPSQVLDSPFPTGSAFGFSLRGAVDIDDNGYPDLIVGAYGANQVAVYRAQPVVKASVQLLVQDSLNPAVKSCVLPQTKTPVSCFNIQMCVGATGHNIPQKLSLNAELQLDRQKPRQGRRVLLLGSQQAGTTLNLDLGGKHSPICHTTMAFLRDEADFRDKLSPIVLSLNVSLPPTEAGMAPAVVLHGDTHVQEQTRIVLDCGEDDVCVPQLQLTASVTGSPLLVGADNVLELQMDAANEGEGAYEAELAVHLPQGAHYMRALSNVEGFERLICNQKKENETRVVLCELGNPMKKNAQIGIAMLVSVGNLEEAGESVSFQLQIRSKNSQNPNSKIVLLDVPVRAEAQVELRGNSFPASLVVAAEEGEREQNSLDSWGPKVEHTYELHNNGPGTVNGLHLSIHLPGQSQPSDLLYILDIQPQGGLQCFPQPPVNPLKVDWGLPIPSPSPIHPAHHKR
Sequence of Integrin alpha-IIb/beta-3 (P08514 891-1039 limits assumed): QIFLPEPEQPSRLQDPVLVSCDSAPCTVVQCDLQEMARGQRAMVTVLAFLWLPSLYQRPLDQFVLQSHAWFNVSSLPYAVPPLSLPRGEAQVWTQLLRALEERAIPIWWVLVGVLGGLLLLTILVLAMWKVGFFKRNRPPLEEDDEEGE
Summary of the method: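 Immobilized human fibrinogen (10 µg/mL coat, overnight 4 °C, Tris/Ca buffer pH 7.5) bound by human GPIIbIIIa (40 µg/mL) with compounds 0.027-20.0 µM, 1 h 37 °C; bound receptor detected with anti-GPIIbIIIa mAb then HRP anti-mouse IgG, OPD development, A492. % inhibition vs buffer controls, mean of three determinations; IC50 by four-parameter fit.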

[10] = Area under curve for the compound was determined at infinity in mouse upon 5 mpk intravenous administration; format: ADME; details: in vivo, 5 mg/kg
[11] = Apparent volume of distribution during the terminal phase was determined in mouse upon 5 mpk intravenous administration; format: ADME, organism-based; details: in vivo, 5 mg/kg, read-out: Vz
[12] = Half life in mouse upon 50 mpk peroral administration; format: ADME, organism-based; details: in vivo, po, 50 mg/kg
[13] = Maximum concentration in mouse plasma upon 50 mpk peroral administration (n=3); format: ADME, organism-based; set-up: dose 50 mpk, route oral; details: po, 50 mg/kg

bioavailability [1]	clearance [2]	Ext AUC [3]	half-life [4]	Ext AUC [5]	Tmax [6]	IC50 (Integrin alpha-5/beta-1)	IC50 (Integrin alpha-V/beta-3)	MRT [7]	IC50 (Integrin alpha-V/beta-5)	AUC inf [8]	IC50 [9]	AUC inf [10]	Vd [11]	half-life [12]	Cmax [13]	Compound	Permeability (Caco-2)
114%	65.1 mL/min/kg	2%	5.4 min	1%	30 min	> 20000 nM	33 nM	6.6 min	420 nM	14600 ng·h/mL	> 20000 nM	1280 ng·h/mL	0.5 L/kg	115 min	16200 ng/mL	CNc1cccc(CCOc2ccc3c(CCC(=O)O)coc3c2)n1	1.7e-05 AB cm/s
73%	16.5 mL/min/kg	1%	44.4 min	5%	30 min	7800 nM	30 nM	33.6 min	140 nM	36700 ng·h/mL	> 20000 nM	5040 ng·h/mL	1.05 L/kg	140 min	27500 ng/mL	CNc1cccc(CCOc2ccc3c(CCC(=O)O)csc3c2)n1	1.6e-05 AB cm/s
90%	11.7 mL/min/kg	3%	93.6 min	7%	30 min	15000 nM	49 nM	103 min	210 nM	64000 ng·h/mL	> 20000 nM	7100 ng·h/mL	1.58 L/kg	143 min	38300 ng/mL	CNc1cccc(CCOc2ccc3c(ccn3CCC(=O)O)c2)n1	6e-06 AB cm/s
–	–	–	–	–	–	> 20000 nM	470 nM	–	2.5 nM	–	> 20000 nM	–	–	–	–	O=C(O)CCn1ccc2cc(OCCCNc3ccccn3)ccc21	6e-06 AB cm/s
